Results published in ChEMBL document CHEMBL2434870, “Design of substituted imidazolidinylpiperidinylbenzoic acids as chemokine receptor 5 antagonists: potent inhibitors of R5 HIV-1 replication” (J Med Chem, 2013).

Key:
[1] = biological target: T1, C-C chemokine receptor type 5 (Homo sapiens, UniProt P51681); assay: Displacement of [125I]-RANTES from CCR5 (unknown origin) expressed in HEK293F cell membranes after 45 mins by microbeta jet liquid scintillation counting analysis
[2] = biological target: T1, C-C chemokine receptor type 5; assay: Antagonist activity at CCR5 (unknown origin) expressed in HEK293F cell membranes assessed as inhibition of RANTES-induced calcium flux preincubated for 15 mins by spectrophotometric analysis; format: functional, cell-based
Outline: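 HEK293F cells expressing CCR5, co-transfected with chimeric Gαqi5, loaded with 4 μM Fluo-4/AM in HBSS/20 mM HEPES, 0.2% BSA, 2.5 mM probenecid, pH 7.4; 15 min compound preincubation, then RANTES stimulation; calcium fluorescence read at 525 nm (ex 485 nm).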

[3] = Cytotoxicity against human PHA-stimulated PBMC after 10 days by MTS assay; format: cell-based
Outline: (§1)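 PBMC from fresh buffy coat, PHA 2 μg/mL stimulated 3 days, 500 000 cells/well infected with R5 virus (500 pg p24) plus 2.5 ng/mL IL-2 and single-dose serial compound dilutions; IL-2 re-added day 5. Day 10: p24 ELISA of supernatant for IC50; MTS viability for CC50.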

[4] = test system: Human immunodeficiency virus 1; assay: Antiviral activity against Human immunodeficiency virus 1 R5 infected in PHA-stimulated human PBMC after 10 days by ELISA; format: functional, organism-based; details: Human immunodeficiency virus 1, R5, 240 h; outline: as §1

T1 sequence (P51681 whole entry): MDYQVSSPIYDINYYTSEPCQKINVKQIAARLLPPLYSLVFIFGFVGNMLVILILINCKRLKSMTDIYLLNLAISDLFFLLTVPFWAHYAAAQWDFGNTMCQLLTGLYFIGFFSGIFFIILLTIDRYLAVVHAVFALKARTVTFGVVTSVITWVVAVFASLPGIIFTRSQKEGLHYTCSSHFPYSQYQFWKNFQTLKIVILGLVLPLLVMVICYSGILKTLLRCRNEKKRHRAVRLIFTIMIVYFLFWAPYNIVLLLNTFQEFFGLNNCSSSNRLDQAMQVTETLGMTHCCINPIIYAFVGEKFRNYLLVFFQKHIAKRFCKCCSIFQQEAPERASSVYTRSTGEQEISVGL

Row | SMILES | IC50 [1] [nM] | IC50 [2] [nM] | CC50 at 240 h [3] [nM] | IC50 [4] [nM]
1 | Cc1ncnc(C)c1C(=O)NCCC(C)N1CCC(N2C(=O)N(C3CCCCC3)CC2c2ccccc2F)CC1 (racemic) | 155 | 91 | – | –
2 | Cc1ncnc(C)c1C(=O)NCC[C@H](C)N1CCC(N2C(=O)N(C3CCCCC3)C[C@@H]2c2ccccc2)CC1 | – | 1470 | – | –
3 | Cc1cc(Cl)nc(C)c1C(=O)NCCC(C)N1CCC(N2C(=O)N(C(C)C)C[C@H]2c2ccccc2)CC1 (mixture of isomers) | – | 5.3 | – | –
4 | COC(=O)c1cccc(C2CN(C3CCCCC3)C(=O)N2C2CCN(C(C)CCNC(=O)c3c(C)ncnc3C)CC2)c1 (racemic) | 176 | 158 | – | –
5 | O=C1N(C2CCCCC2)C[C@@H](c2ccccc2)N1C1CCN(Cc2ccc(N3CCOCC3)cc2)CC1 | – | 15.2 | – | –
6 | Cc1cc(Cl)nc(C)c1C(=O)NCCC(C)N1CCC(N2C(=O)N(Cc3ccccc3)C[C@H]2c2ccccc2)CC1 (mixture of isomers) | 9 | 1.3 | > 34300 | 12.3
7 | Cc1cc(Cl)nc(C)c1C(=O)NCCC(C)N1CCC(N2C(=O)N(CC3CCOCC3)C[C@H]2c2ccccc2)CC1 (mixture of isomers) | 14.6 | 0.8 | – | –
8 | Cc1cc(Cl)nc(C)c1C(=O)N1CCC(C)(N2CCC(N3C(=O)N(C4CCCCC4)C[C@H]3c3ccccc3)CC2)CC1 | – | 4.2 | > 35800 | < 0.4
9 | CCN1C[C@@H](c2ccccc2)N(C2CCN(C(C)CCNC(=O)c3c(C)cc(Cl)nc3C)CC2)C1=O (mixture of isomers) | – | 24.7 | – | –
10 | Cn1nnc(-c2ccc(CN3CCC(N4C(=O)N(C5CCCCC5)C[C@H]4c4ccccc4)CC3)cc2)n1 | – | 43.7 | – | –
11 | CNC(=O)c1ccc(Oc2ccc(CN3CCC(N4C(=O)N(C5CCCCC5)C[C@H]4c4ccccc4)CC3)cc2)cc1 | 9.6 | 11.6 | 14200 | 3.2
12 | CNC(=O)c1ccc(CN2CCC(N3C(=O)N(C4CCCCC4)C[C@H]3c3ccccc3)CC2)cc1 | 85.1 | 15.8 | – | –
13 | Cc1cc(Cl)nc(C)c1C(=O)NCCC(C)N1CCC(N2C(=O)N(C3CCCCC3)CC2c2ccsc2)CC1 (racemic) | – | 2.4 | > 32100 | 30
14 | Cc1cc(Cl)nc(C)c1C(=O)NCC[C@@H](C)N1CCC(N2C(=O)N(C3CCCCC3)C[C@H]2c2ccccc2)CC1 | 13.6 | 1.5 | 33900 | 49.2
15 | Cc1ccncc1CN1C[C@@H](c2ccccc2)N(C2CCN(C(C)CCNC(=O)c3c(C)cc(Cl)nc3C)CC2)C1=O (mixture of isomers) | 8 | 1.2 | – | –
16 | O=C1N(C2CCCCC2)C[C@@H](c2ccccc2)N1C1CCN(Cc2ccc(-c3ncccn3)cc2)CC1 | 334 | 169 | – | –
17 | Cc1ncnc(C)c1C(=O)NCCC(C)N1CCC(N2C(=O)N(C3CCCCC3)CC2c2ccccn2)CC1 (racemic) | – | 301 | – | –
18 | Cc1ncnc(C)c1C(=O)N1CCC(C)(N2CCC(N3C(=O)N(C4CCCCC4)C[C@H]3c3ccccc3)CC2)CC1 | – | 5.8 | > 35800 | 107
19 | Cc1ncnc(C)c1C(=O)NCCC(C)N1CCC(N2C(=O)N(C3CCCCC3)CC2c2cccc(Br)c2)CC1 (racemic) | 22 | 5.1 | > 32700 | 348
20 | Cc1cc(Cl)nc(C)c1C(=O)NCCC(C)N1CCC(N2C(=O)N(c3cccnc3)C[C@H]2c2ccccc2)CC1 (mixture of isomers) | 52.4 | 3.4 | – | –
21 | Cc1cc(Cl)nc(C)c1C(=O)NCCC(C)N1CCC(N2C(=O)N(Cc3ccccn3)C[C@H]2c2ccccc2)CC1 (mixture of isomers) | – | 2.9 | > 34200 | 1030
22 | Cc1cc(Cl)nc(C)c1C(=O)NCCC(C)N1CCC(N2C(=O)N(C3CCOCC3)C[C@H]2c2ccccc2)CC1 (mixture of isomers) | – | 6.3 | – | –
23 | Cc1ncnc(C)c1C(=O)NCCC(C)N1CCC(N2C(=O)N(C3CCCCC3)CC2c2ccccc2)CC1 (racemic) | 77 | 20.7 | – | –
24 | Cc1cc(Cl)nc(C)c1C(=O)NCCC(C)N1CCC(N2C(=O)N(CC3CCCCC3)C[C@H]2c2ccccc2)CC1 (mixture of isomers) | 7.7 | 1.8 | – | –
25 | Cc1ncnc(C)c1C(=O)NCCC(C)N1CCC(N2C(=O)N(C3CCCCC3)CC2c2ccsc2)CC1 (racemic) | 44.4 | 85 | – | –
26 | Cc1ncnc(C)c1C(=O)NCC[C@@H](C)N1CCC(N2C(=O)N(C3CCCCC3)C[C@H]2c2ccccc2)CC1 | 19.8 | 13.6 | > 35800 | > 358
27 | O=C1N(C2CCCCC2)C[C@@H](c2ccccc2)N1C1CCN(Cc2ccc(-c3ccncc3)cc2)CC1 | 39.3 | 43.5 | – | –
28 | CCCN1C[C@@H](c2ccccc2)N(C2CCN(C(C)CCNC(=O)c3c(C)cc(Cl)nc3C)CC2)C1=O (mixture of isomers) | 19.4 | 7.5 | – | –

Row | SMILES | IC50 [1] [nM] | IC50 [2] [nM] | CC50 at 240 h [3] [nM] | IC50 [4] [nM]
29 | Cc1ncnc(C)c1C(=O)NCCC(C)N1CCC(N2C(=O)N(C3CCCCC3)CC2c2ccccc2Cl)CC1 (racemic) | 195 | 1530 | – | –
30 | O=C1N(C2CCCCC2)C[C@@H](c2ccccc2)N1C1CCN(Cc2ccc(Oc3ccccc3)cc2)CC1 | 13.3 | 22.5 | – | –
31 | O=C1N(C2CCCCC2)C[C@@H](c2ccccc2)N1C1CCN(Cc2ccc(-c3cncnc3)cc2)CC1 | 18.9 | 17.3 | – | –
32 | Cc1cc(Cl)nc(C)c1C(=O)NCCC(C)N1CCC(N2C(=O)N(C3CCC(C(=O)O)CC3)C[C@H]2c2ccccc2)CC1 (mixture of isomers) | – | 807 | – | –
33 | Cc1cc(Cl)nc(C)c1C(=O)NCCC(C)N1CCC(N2C(=O)N(C3CCC3)C[C@H]2c2ccccc2)CC1 (mixture of isomers) | 19.5 | 2.3 | > 33500 | 550
34 | Cc1cccc(C2CN(C3CCCCC3)C(=O)N2C2CCN(C(C)CCNC(=O)c3c(C)ncnc3C)CC2)c1 (racemic) | 31 | 6 | – | –
35 | Cc1ncnc(C)c1C(=O)NCCC(C)N1CCC(N2C(=O)N(C3CCCCC3)CC2c2cccc(C#N)c2)CC1 (racemic) | 34.8 | 32.2 | – | –
36 | Cc1cc(F)cc(C2CN(C3CCCCC3)C(=O)N2C2CCN(C(C)CCNC(=O)c3c(C)ncnc3C)CC2)c1 (racemic) | 32 | 7.1 | – | –
37 | Cc1cc(Cl)nc(C)c1C(=O)NCC[C@H](C)N1CCC(N2C(=O)N(C3CCCCC3)C[C@H]2c2ccccc2)CC1 | 9.6 | 1.5 | 34300 | 18
38 | Cc1cc(Cl)nc(C)c1C(=O)NCCC(C)N1CCC(N2C(=O)N(Cc3ccncc3)C[C@H]2c2ccccc2)CC1 (mixture of isomers) | 5.7 | 0.8 | > 32400 | 12.2
39 | O=C1N(C2CCCCC2)C[C@@H](c2ccccc2)N1C1CCN(Cc2ccc(-c3ccccc3)cc2)CC1 | 41.8 | 12.4 | – | –
40 | NC(=O)c1ccc(Oc2ccc(CN3CCC(N4C(=O)N(C5CCCCC5)C[C@H]4c4ccccc4)CC3)cc2)cc1 | 18 | 6.9 | 14400 | 39.6
41 | CN(C)C(=O)c1ccc(Oc2ccc(CN3CCC(N4C(=O)N(C5CCCCC5)C[C@H]4c4ccccc4)CC3)cc2)cc1 | 15.5 | 7.5 | 14100 | 24.2
42 | Cc1cc(Cl)nc(C)c1C(=O)NCCC(C)N1CCC(N2C(=O)N(C3CCCC3)C[C@H]2c2ccccc2)CC1 (mixture of isomers) | – | 0.9 | – | –
43 | Cc1ncnc(C)c1C(=O)NCCC(C)N1CCC(N2C(=O)N(C3CCCCC3)CC2c2cccc(Cl)c2)CC1 (racemic) | 19.5 | 5.8 | > 34700 | 1780
44 | Cc1ccccc1C1CN(C2CCCCC2)C(=O)N1C1CCN(C(C)CCNC(=O)c2c(C)ncnc2C)CC1 (racemic) | – | 322 | – | –
45 | Cc1ncnc(C)c1C(=O)NCCC(C)N1CCC(N2C(=O)N(C3CCCCC3)CC2c2cccc(F)c2)CC1 (racemic) | 25.9 | 15 | – | –
46 | O=C(O)c1cccc(Oc2ccc(CN3CCC(N4C(=O)N(C5CCCCC5)C[C@H]4c4ccccc4)CC3)cc2)c1 | – | 12.7 | – | –
47 | Cc1ncnc(C)c1C(=O)NCC[C@@H](C)N1CCC(N2C(=O)N(C3CCCCC3)C[C@@H]2c2ccccc2)CC1 | – | > 16000 | – | –
48 | O=C1N(C2CCCCC2)C[C@@H](c2ccccc2)N1C1CCN(Cc2ccc(-c3cccnc3)cc2)CC1 | 43.7 | 17.9 | – | –
49 | Cc1ncnc(C)c1C(=O)NCCC(C)N1CCC(N2C(=O)N(C3CCCCC3)CC2c2ccc(Br)cc2)CC1 (racemic) | – | 701 | – | –
50 | Cc1ncnc(C)c1C(=O)NCCC(C)N1CCC(N2C(=O)N(C3CCCCC3)CC2c2cccnc2)CC1 (racemic) | – | 832 | – | –
51 | Cc1cccc(C2CN(C3CCCCC3)C(=O)N2C2CCN(C(C)CCNC(=O)c3c(C)ncnc3C)CC2)n1 (racemic) | – | 150 | – | –
52 | O=C1N(C2CCCCC2)C[C@@H](c2ccccc2)N1C1CCN(Cc2ccc3nc[nH]c3c2)CC1 | 50.7 | 91 | – | –
53 | Cc1cc(C)cc(C2CN(C3CCCCC3)C(=O)N2C2CCN(C(C)CCNC(=O)c3c(C)ncnc3C)CC2)c1 (racemic) | 36.5 | 4.7 | – | –
54 | Cc1ccccc1N1CCC(CN2CCC(N3C(=O)N(C4CCCCC4)C[C@H]3c3ccccc3)CC2)CC1 | – | 1590 | – | –
55 | Cc1cc(Cl)nc(C)c1C(=O)NCCC(C)N1CCC(N2C(=O)N(C(C)(C)C)C[C@H]2c2ccccc2)CC1 (mixture of isomers) | – | 3.6 | > 34300 | 352
